Measurements published in PMC9091711 (RSC Advances, 2018).

Experiments:
caspase-3 = assay: Active caspase-3 expression by flow cytometry; type: cell-based, human; details: Jurkat cells, 24 h, 4a at IC50 concentration
Outline: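 Jurkat cells were seeded at 1 × 10^6 cells per well and left 12 h, then exposed to the test compound for 24 h. Cells were harvested, fixed in 70% ice-cold ethanol at −20 °C for 30 min, and washed twice with PBS. They were stained with FITC anti-active caspase-3 antibody for 60 min at room temperature in the dark, washed, resuspended in PBS and analysed by flow cytometry.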

Jurkat cells = assay: Annexin V-FITC/PI apoptosis assay by flow cytometry; type: cell-based, human; details: 24 h, 4a at IC50 concentration
[1] = cited from earlier work

CC[C@@]1(O)C(=O)OCc2c1cc1n(c2=O)Cc2cc3ccccc3nc2-1 [CPT, camptothecin]
Active caspase-3 expression (M2, apoptotic cells) (caspase-3): > 54% | Apoptotic dying cells (M2, Annexin-V-FITC fluorescence intensity) (Jurkat cells): 68% | Cells in late stage apoptosis (Jurkat cells; Annexin V-FITC/PI): 14%

CC(C)(C)C[C@@H]1N[C@@H](C(=O)N[C@H]2CC[C@H](O)CC2)[C@H](c2cccc(Cl)c2F)[C@]12C(=O)Nc1cc(Cl)ccc12 [MI-773]
Stability in solution [1]: low stability in solution
